Molecules are shown by their SMILES. Calls of active or inactive are those of the source.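 Rule for the calls, unless noted: active = viability at or under a set limit in both replicates, limit being median viability minus 3 SD (cut at about 48% in these data, passing the limit was not always enough); inconclusive = at or under the limit in just one replicate; inactive = at or above the limit in both replicates.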

In PubChem BioAssay one finds viability, differential viability (reversal) and inhibition data, which are given here for 18 compounds.

Assay [1] is described as follows: reduced viability of SK-BR-3 breast cancer cells – cell-based, 24 h, human, pilot screen (AID 572;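 active = viability at or below 10% of carrier control in both of two separate runs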;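 note: compound exposure lasted between 18 and 24 h rather than exactly 24 h; 100% = carrier-treated control wells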). The settings on record: SK-BR-3 viability, CellTiter-Glo luminescence, at 10 µM, stronger effect = lower value. A general note: ATP-based viability assays read luminescence as a measure of living cells.
Assay [2] is described as follows: HUVEC growth inhibition – cell-based, human, primary screen (AID 575;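 active = viability at or below 30% in both replicate assays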;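 note: 100% = median of untreated cell wells with 0.1% DMSO on each plate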). The settings on record: HUVEC proliferation, CellTiter-Glo luminescence, 72 h; at 10 µM; stronger effect = lower value. An outline of the steps: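 system = HUVEC primary cells | amount = 1250 cells/well | buffer or medium = supplemented EBM, 2% fetal bovine serum | dosing = single-point 10 µM, DMSO 0.1% final | times = 72 h compound incubation | detection = CTG luminescence | read-out = % viability relative to median vehicle-well signal on each plate | control set = vehicle and MePR control wells | format = collagen-coated 384-well format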

Assay [3] in a line: H69AR cell proliferation blockers – human, duplicate replicates, primary screen (AID 580).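 Note: 100% = mean luminescence of untreated wells and 0% = no signal.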 The settings on record: H69AR lung tumor cells viability, ATP luminescence, 72 h; at 10 µM; stronger effect = lower value.
Assay [4] is described as follows: MRP1 drug-resistance reversers in H69AR cells – cell-based, doxorubicin co-treatment, pilot screen (AID 601;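 active = viability loss from added drug above about 55%, and viability with drug at most 40%, in both replicates, limit read from the data, passing the limit was not always enough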). The settings on record: CellTiter-Glo, 72 h, at 10 µM; for differential viability (reversal): stronger effect = higher value.
Assay [5] can be described thus: yeast transport mutant growth inhibition pilot in 384-well plates, post-Golgi transport modulator project (AID 636; in the data active = inhibition above about 31%). The settings on record: absorbance 615 nm, about 18 h, stronger effect = higher value.
The nature of assay [6]: growth suppression of yeast trafficking mutant, preliminary HTS, modulators of trafficking downstream of Golgi apparatus project, 1536-format plate, OD 615 nm (AID 637; in the data active = inhibition above about 30%). The settings on record: yeast transport mutant growth, absorbance 615 nm, 18 h; stronger effect = higher value.
Setting [7] is: H69AR cells + 2 uM doxorubicin, measured here: viability with 2 uM doxorubicin, stronger effect = lower value.
[8] abbreviates: H69AR cells, compound alone cytotoxicity.

For `O=C(CSCc1cccs1)N1CCCC1`, the viability (usually a read-out of living cells in per cent, often relative to untreated cells) is 115% (inactive) in assay [1]; 93.6% (inactive) in assay [2]; 104% (inactive) in assay [3]; 90.6% in assay [4] (setting [7]); 104% in assay [4] (setting [8]). Moreover, the differential viability (reversal) in assay [4] (H69AR cells + 2 uM doxorubicin) was 13.8% (inactive). The inhibition (usually the drop in the measured response relative to a control, in per cent) in assay [5] is -0.91% (inactive); in assay [6], 5.41% (inactive).

As to `COC(=O)[C@H](C)NC(=O)Nc1cccc(C(F)(F)F)c1`, the viability in assay [1] is 145% (inactive); in assay [2] it was 97.2% (inactive); in assay [3] it was 89.9% (inactive); in assay [4] (setting [7]) it was 95.7%; in assay [4] (setting [8]), 89.9%. Moreover, the differential viability (reversal) in assay [4] (H69AR cells + 2 uM doxorubicin) was -5.75% (inactive). The inhibition in assay [5] is -0.96% (inactive); in assay [6] it was 30% (active).

As for `CCOC(=O)c1ccc(CNC(=O)C(Cc2c[nH]c3ccccc23)NC(C)=O)o1` (centres undefined), the viability was 90% (inactive) in assay [1]; 90.3% (inactive) in assay [2]; 101% (inactive) in assay [3]; 92.3% in assay [4] (setting [7]); 101% in assay [4] (setting [8]). The differential viability (reversal) in assay [4] (H69AR cells + 2 uM doxorubicin) was 8.63% (inactive). Also, the figures for the inhibition in assay [5] and in assay [6] were -6.99% (inactive) and 0.36% (inactive), respectively.

`COc1ccc(CCN2C(=O)CC(N3CCOCC3)C2=O)cc1` (centres undefined): the viability is 88% (inactive) in assay [1]; 89.4% (inactive) in assay [2]; 96.2% (inactive) in assay [3]; 79.9% in assay [4] (setting [7]); 96.2% in assay [4] (setting [8]). In addition, the differential viability (reversal) in assay [4] (H69AR cells + 2 uM doxorubicin) was 16.3% (inactive). Besides, the inhibition was 2.05% (inactive) in assay [5] and -7.58% (inactive) in assay [6].

Turning to `CCOC(=O)c1ccc2[nH]c3c(c2c1)CCCCC3=O`, the viability in assay [1] is 80% (inactive); in assay [2], 105% (inactive); in assay [3], 99.5% (inactive); in assay [4] (setting [7]), 90.5%; in assay [4] (setting [8]) it was 99.5%. Moreover, in assay [4] (H69AR cells + 2 uM doxorubicin), the differential viability (reversal) was 8.96% (inactive). In addition, the inhibition in assay [5] was -3.6% (inactive); in assay [6] it was -0.73% (inactive).

As to `CCCc1cc(=O)[nH]c(SCc2ccccc2)n1`, the viability in assay [1] was 101% (inactive); in assay [2], 106% (inactive); in assay [3], 90.4% (inactive); in assay [4] (setting [7]), 81.9%; in assay [4] (setting [8]), 90.4%. Besides, in assay [4] (H69AR cells + 2 uM doxorubicin), the differential viability (reversal) is 8.54% (inactive). The figures for the inhibition in assay [5] and in assay [6] were 1.04% (inactive) and -2.46% (inactive), respectively.

`O=C(NCc1ccco1)c1cc2cc3ccc(Cl)cc3nc2o1`: the viability was 90% (inactive) in assay [1]; 21.4% (active) in assay [2]; 2.59% (active) in assay [3]; 2.98% in assay [4] (setting [7]); 2.59% in assay [4] (setting [8]). The differential viability (reversal) in assay [4] (H69AR cells + 2 uM doxorubicin) is -0.39% (inactive). Also, the inhibition in assay [5] was -0.65% (inactive); in assay [6] it was 0% (inactive).

`CCOC(=O)CSc1nnc(NCC(=O)OC(C)C)c(=O)[nH]1`: the viability is 102% (inactive) in assay [1]; 93.9% (inactive) in assay [2]; 93.3% (inactive) in assay [3]; 91.4% in assay [4] (setting [7]); 93.3% in assay [4] (setting [8]). Moreover, in assay [4] (H69AR cells + 2 uM doxorubicin), the differential viability (reversal) is 1.93% (inactive). Further, the inhibition was -1.56% (inactive) in assay [5] and -3.61% (inactive) in assay [6].

As for `COc1ccc(-c2nnn(CC(=O)c3ccc4c(c3)OCCO4)n2)cc1OC`, the viability in assay [1] was 92% (inactive); in assay [2], 73.8% (inactive); in assay [3], 81.5% (inactive); in assay [4] (setting [7]), 73.7%; in assay [4] (setting [8]) it was 81.5%. The differential viability (reversal) in assay [4] (H69AR cells + 2 uM doxorubicin) is 7.78% (inactive). Moreover, the inhibition was -7.26% (inactive) in assay [5] and 0% (inactive) in assay [6].

Regarding `CCOc1nc(NCCC2=CCCCC2)nc(N2CCOCC2)n1`, the viability was 102% (inactive) in assay [1]; 95.8% (inactive) in assay [2]; 96.7% (inactive) in assay [3]; 82.1% in assay [4] (setting [7]); 96.7% in assay [4] (setting [8]). In addition, in assay [4] (H69AR cells + 2 uM doxorubicin), the differential viability (reversal) is 14.6% (inactive). Further, the inhibition in assay [5] is -3.33% (inactive); in assay [6], 1.64% (inactive).

As to `O=C(Nc1cccc2ccccc12)N1CCN(c2ccccc2)CC1`, the viability in assay [1] was 89% (inactive); in assay [2] it was 96.8% (inactive); in assay [3], 94.4% (inactive); in assay [4] (setting [7]), 101%; in assay [4] (setting [8]), 94.4%. The differential viability (reversal) in assay [4] (H69AR cells + 2 uM doxorubicin) was -7% (inactive). The values for the inhibition in assay [5] and in assay [6] were -0.91% (inactive) and 0.49% (inactive), respectively.

For the compound `COCCNC(=O)C(c1cccs1)N(C(=O)Cn1nnc2ccccc21)c1ccccc1` (centres undefined), the viability in assay [1] is 97% (inactive); in assay [2], 107% (inactive); in assay [3], 97.2% (inactive); in assay [4] (setting [7]) it was 94%; in assay [4] (setting [8]), 97.2%. In addition, the differential viability (reversal) in assay [4] (H69AR cells + 2 uM doxorubicin) is 3.17% (inactive). The inhibition in assay [5] was -2.34% (inactive); in assay [6], -5.9% (inactive).

As for `CCOC(=O)c1c(C)oc2ccc(NS(=O)(=O)c3ccc4c5c(cccc35)C(=O)N4)cc12`, the viability in assay [1] was 103% (inactive); in assay [2] it was 76.9% (inactive); in assay [3] it was 83.9% (inactive); in assay [4] (setting [7]), 83.1%; in assay [4] (setting [8]) it was 83.9%. Further, in assay [4] (H69AR cells + 2 uM doxorubicin), the differential viability (reversal) was 0.75% (inactive). Besides, the figures for the inhibition in assay [5] and in assay [6] were -7.53% (inactive) and 5.27% (inactive), respectively.

Regarding `C=CCSc1nnc(-c2ccc(Cl)cc2Cl)o1`, the viability was 96% (inactive) in assay [1]; 107% (inactive) in assay [2]; 87.9% (inactive) in assay [3]; 67.9% in assay [4] (setting [7]); 87.9% in assay [4] (setting [8]). For the same compound, in assay [4] (H69AR cells + 2 uM doxorubicin), the differential viability (reversal) is 19.9% (inactive). In addition, the inhibition in assay [5] is -5.47% (inactive); in assay [6], 0.73% (inactive).

As to `COc1cccc(NC(=O)C2CCCN2C(=O)Nc2cccc(F)c2)c1` (centres undefined), the viability was 96% (inactive) in assay [1]; 103% (inactive) in assay [2]; 103% (inactive) in assay [3]; 94% in assay [4] (setting [7]); 103% in assay [4] (setting [8]). In assay [4] (H69AR cells + 2 uM doxorubicin), the differential viability (reversal) is 8.87% (inactive). In addition, the inhibition in assay [5] was -3.7% (inactive); in assay [6] it was -3.06% (inactive).

In the case of `Cc1c(C(=O)NCc2ccoc2)oc2ccc3c(c12)C(=O)CC(C)(C)O3`, the viability in assay [1] was 129% (inactive); in assay [2], 75.1% (inactive); in assay [3], 76.2% (inactive); in assay [4] (setting [7]), 78.9%; in assay [4] (setting [8]) it was 76.2%. Moreover, in assay [4] (H69AR cells + 2 uM doxorubicin), the differential viability (reversal) is -2.74% (inactive). Moreover, the inhibition in assay [5] was -0.52% (inactive); in assay [6], 3.77% (inactive).

On to `Cc1ccccc1-n1nc(C)c2cc(C(=O)NCc3cccnc3)sc21`, for which the viability in assay [1] is 126% (inactive); in assay [2], 74.1% (inactive); in assay [3] it was 70.3% (inactive); in assay [4] (setting [7]), 59.4%; in assay [4] (setting [8]) it was 70.3%. Moreover, in assay [4] (H69AR cells + 2 uM doxorubicin), the differential viability (reversal) is 10.8% (inactive). The inhibition was -1.95% (inactive) in assay [5] and 9.51% (inactive) in assay [6].

As to `COC(=O)CSc1nnc(-c2cccs2)n1-c1ccc(Cl)cc1`, the viability is 88% (inactive) in assay [1]; 93.8% (inactive) in assay [2]; 89.8% (inactive) in assay [3]; 83.1% in assay [4] (setting [7]); 89.8% in assay [4] (setting [8]). For the same compound, the differential viability (reversal) in assay [4] (H69AR cells + 2 uM doxorubicin) was 6.75% (inactive). Moreover, the figures for the inhibition in assay [5] and in assay [6] were -8.49% (inactive) and -4.68% (inactive), respectively.
